Measured values published in PubChem BioAssay.
The source made the active and inactive calls.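 How the source made its calls, unless noted: active means viability at or below 30% in both replicate assays; inconclusive means viability at or below 30% in just one of the two assays; inactive means the rest.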

Columns and labels:
[1] = reduced viability of SK-BR-3 breast cancer cells – cell-based, 24 h, human, pilot screen (AID 572;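 active means viability at or below 10% of carrier control in both of two separate runs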;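 further: compound exposure lasted between 18 and 24 h rather than exactly 24 h; 100% = carrier-treated control wells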); conditions: SK-BR-3 viability, CellTiter-Glo luminescence, at 10 µM, stronger effect = lower value
[2] = HUVEC growth inhibition – cell-based, human, primary screen (AID 575); conditions: HUVEC proliferation, CellTiter-Glo luminescence, 72 h; at 10 µM; stronger effect = lower value;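 further: 100% = median of untreated cell wells with 0.1% DMSO on each plate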
Procedure, shortened: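 Assay system: Primary human umbilical vein endothelial cells | Quantity: 1250 cells per well | Medium: Supplemented EBM, 2% fetal bovine serum | Detection: CellTiter-Glo luminescence measuring cellular ATP | Read-out: % viability vs DMSO wells | Plate: Collagen-coated 384-well format | Times: 72 h exposure, 37 °C, 5% CO2, 30 min RT equilibration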

[3] = H69AR cell proliferation blockers – human, duplicate replicates, primary screen (AID 580;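 active means viability at or under a set limit in both replicates, limit being median viability minus 3 SD, cut at about 48% in these data, passing the limit was not always enough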;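 further: 100% = mean luminescence of untreated wells and 0% = no signal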); conditions: H69AR lung tumor cells viability, ATP luminescence, 72 h; at 10 µM; stronger effect = lower value
[4] = MRP1 drug-resistance reversers in H69AR cells – cell-based, doxorubicin co-treatment, pilot screen (AID 601;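 active means viability loss from added drug above about 55%, and viability with drug at most 40%, in both replicates, limit read from the data, passing the limit was not always enough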); conditions: CellTiter-Glo, 72 h, at 10 µM; for differential viability (reversal): stronger effect = higher value
[5] = yeast transport mutant growth inhibition pilot in 384-well plates, post-Golgi transport modulator project (AID 636; in the data active means inhibition above about 31%); conditions: absorbance 615 nm, about 18 h, stronger effect = higher value
[6] = growth suppression of yeast trafficking mutant, preliminary HTS, modulators of trafficking downstream of Golgi apparatus project, 1536-format plate, OD 615 nm (AID 637; in the data active means inhibition above about 30%); conditions: yeast transport mutant growth, absorbance 615 nm, 18 h; stronger effect = higher value
[7] = H69AR cells + 2 uM doxorubicin, measured here: viability with 2 uM doxorubicin, stronger effect = lower value
[8] = H69AR cells, compound alone cytotoxicity

| Compound | viability [1] | viability [2] | viability [3] | differential viability (reversal) ([4]; H69AR cells + 2 uM doxorubicin) | viability [4, 7] | viability [4, 8] | inhibition [5] | inhibition [6] |
| --- | --- | --- | --- | --- | --- | --- | --- | --- |
| CCOC(=O)Cc1csc(/C(=N/O)C(N)=O)n1 | 94% (inactive) | 94.7% (inactive) | 92.6% (inactive) | -4.43% (inactive) | 97.1% | 92.6% | -1.82% (inactive) | -5.41% (inactive) |
| CCOc1ccccc1CN(Cc1ccco1)S(=O)(=O)c1ccc(-n2cnnn2)c(OC)c1 | 82.5% (inactive) | 54.7% (inactive) | 6.69% (active) | -67.4% (inactive) | 74.1% | 6.69% | -3.7% (inactive) | -2.06% (inactive) |
| O=C(c1ccc(F)cc1)C1CCN(CCn2c(=O)[nH]c3ccccc3c2=O)CC1 | 94% (inactive) | 89.5% (inactive) | 96.2% (inactive) | 1.93% (inactive) | 94.3% | 96.2% | -2.73% (inactive) | 1.33% (inactive) |
| Cc1csc(NC(=O)c2ccoc2C)n1 | 103% (inactive) | 84.6% (inactive) | 86.3% (inactive) | -5.44% (inactive) | 91.8% | 86.3% | -4.66% (inactive) | -8.39% (inactive) |
| O=C(O)C1CCCN1C(=O)c1cccs1 (configuration not stated) | 114% (inactive) | 88.3% (inactive) | 103% (inactive) | 3.11% (inactive) | 100% | 103% | 3.15% (inactive) | -2.58% (inactive) |
| CCCCOC(=O)c1cccc(NC(=O)CC)c1 | 113% (inactive) | 91.1% (inactive) | 89.6% (inactive) | 1.34% (inactive) | 88.3% | 89.6% | 5.71% (inactive) | 13.4% (inactive) |
| C#CCSc1nc(-c2cccs2)ccc1C#N | 91% (inactive) | 95.1% (inactive) | 71.4% (inactive) | -22.5% (inactive) | 93.9% | 71.4% | -0.96% (inactive) | 21.8% (inactive) |
| Cc1cc(NC(=O)CSc2nc(CCC3CCCC3)nc3ccccc23)no1 | 92% (inactive) | 92.2% (inactive) | 22.3% (active) | -1.14% (inactive) | 23.4% | 22.3% | -2.86% (inactive) | -5.08% (inactive) |
| Cc1nnc(SCc2ccccc2F)n1NCc1cccs1 | 100% (inactive) | 93.6% (inactive) | 89% (inactive) | -0.635% (inactive) | 89.7% | 89% | -6.85% (inactive) | 5% (inactive) |
| COc1nc(NCCc2ccc(OC)c(OC)c2)nc(NC(C)(C)CO)n1 | 96% (inactive) | 113% (inactive) | 95.5% (inactive) | 7.75% (inactive) | 87.8% | 95.5% | -3.38% (inactive) | -1.31% (inactive) |
| CCN(CC)S(=O)(=O)c1ccc(NC(=O)c2cccc3c2C(=O)N(CCOC)C3)cc1 | 119% (inactive) | 109% (inactive) | 94.4% (inactive) | 9.21% (inactive) | 85.2% | 94.4% | -9.73% (inactive) | -5.45% (inactive) |
| O=C(c1csc2ccccc12)n1cccn1 | 117% (inactive) | 89.7% (inactive) | 93% (inactive) | 6.73% (inactive) | 86.3% | 93% | -12.3% (inactive) | -1.29% (inactive) |
| CC(=O)OCC(=O)[C@@]1(O)CC[C@H]2[C@@H]3CCC4=CC(=O)C=C[C@]4(C)[C@H]3[C@@H](O)C[C@@]21C | 82% (inactive) | 91.5% (inactive) | 91.1% (inactive) | -7.15% (inactive) | 98.2% | 91.1% | 1.56% (inactive) | -1.83% (inactive) |
| Cc1ccc(C(O)c2nc3ccccc3n2C(C)C)cc1 (configuration not stated) | 62% (inactive) | 101% (inactive) | 91.5% (inactive) | 3.7% (inactive) | 87.8% | 91.5% | -7.53% (inactive) | -5.82% (inactive) |
| COC(=O)CCC(=O)CN | 111% (inactive) | 92.9% (inactive) | 88.6% (inactive) | -4.23% (inactive) | 92.8% | 88.6% | -1.3% (inactive) | 5.67% (inactive) |
| COc1ccc(-n2nnnc2SCC(=O)c2ccc(O)c(O)c2)cc1 | 74% (inactive) | 58.6% (inactive) | 34.7% (active) | -41.9% (inactive) | 76.6% | 34.7% | -5.89% (inactive) | -1.45% (inactive) |
| CN1CCN(c2nc3c(c(=O)n(C)c(=O)n3C)n2Cc2cccc3ccccc23)CC1 | 129% (inactive) | 77.5% (inactive) | 84% (inactive) | 26.6% (inactive) | 57.4% | 84% | 0% (inactive) | 0.16% (inactive) |
| CC1(C)CC(=O)C(C=NC(CCC(N)=O)C(=O)O)=C(O)C1 (configuration not stated) | 96% (inactive) | 96.5% (inactive) | 91.9% (inactive) | 8.63% (inactive) | 83.3% | 91.9% | -8.22% (inactive) | 0.18% (inactive) |
| CCC1CCCCN1c1nc(-c2ccncc2)nc2ccccc12 (configuration not stated) | 76.5% (inactive) | 15.1% (active) | 14.5% (active) | -40.4% (inactive) | 55% | 14.5% | -0.79% (inactive) | 0.49% (inactive) |

| Compound | viability [1] | viability [2] | viability [3] | differential viability (reversal) ([4]; H69AR cells + 2 uM doxorubicin) | viability [4, 7] | viability [4, 8] | inhibition [5] | inhibition [6] |
| --- | --- | --- | --- | --- | --- | --- | --- | --- |
| CN(C)CC(C(=O)c1ccccc1)c1ccccc1 (configuration not stated) | 30.5% | 53.4% (inactive) | 1.17% (active) | -0.515% (inactive) | 1.68% | 1.17% | 2.95% (inactive) | -4.33% (inactive) |
| CC1(C)CC(=O)c2sc(NS(C)(=O)=O)nc2C1 | 119% (inactive) | 101% (inactive) | 96% (inactive) | 12.7% (inactive) | 83.2% | 96% | -6.16% (inactive) | 1.94% (inactive) |
| Cc1cc(C)n(CC(=O)NC2CCCCC2)n1 | 113% (inactive) | 114% (inactive) | 98% (inactive) | 12.7% (inactive) | 85.3% | 98% | -8.49% (inactive) | 0.32% (inactive) |
| CCCCc1c(O)nc(SCC(=O)Nc2ccc3c(c2)CCC3)[nH]c1=O | 96% (inactive) | 79.7% (inactive) | 94.8% (inactive) | 10.9% (inactive) | 83.9% | 94.8% | -3.73% (inactive) | -2.91% (inactive) |
| CCN1CCN(c2nc3c(c(=O)n(C)c(=O)n3C)n2CCSc2ncccn2)CC1 | 116% (inactive) | 91.7% (inactive) | 94.8% (inactive) | 7% (inactive) | 87.8% | 94.8% | -5.07% (inactive) | -9.68% (inactive) |
| O=C(Nc1cccc(-c2nnc(-c3ccccc3)o2)c1)C1CCCCC1 | 88% (inactive) | 82.8% (inactive) | – | 0.7% (inactive) | 53.3% | 54% | -8.49% (inactive) | 3.55% (inactive) |
| COc1ccc(OC)c(N(CC(=O)Nc2cccnc2)S(=O)(=O)c2ccc(OC)c(OC)c2)c1 | 112% (inactive) | 91% (inactive) | 83.7% (inactive) | -2.03% (inactive) | 85.7% | 83.7% | -6.58% (inactive) | 0.91% (inactive) |
| CCCNC(=O)c1cc(-c2ccco2)on1 | 77% (inactive) | 88.3% (inactive) | 97.4% (inactive) | – | – | – | -1.87% (inactive) | 2.73% (inactive) |
| CC1(C)Cc2c(c(=S)nc(-c3ccccc3)n2CCO)CO1 | 111% (inactive) | 106% (inactive) | 87.6% (inactive) | -4.25% (inactive) | 91.9% | 87.6% | -1.43% (inactive) | -6.72% (inactive) |
| COc1ccc(C)cc1-n1c(N)c(C#N)c(C#N)c1-c1ccc(OC)c(OC)c1OC | 97% (inactive) | 68.7% (inactive) | 72.9% (inactive) | – | – | – | -3.51% (inactive) | -1.31% (inactive) |
| C1CCC(C(CC2CCCCN2)C2CCCCC2)CC1 (configuration not stated) | 2% (active) | 2.58% (active) | – | 0.29% (inactive) | 1.26% | 1.55% | – | – |
| CC(=O)[C@H]1CC[C@H]2[C@@H]3CCC4=CC(=O)CC[C@]4(C)[C@H]3CC[C@]12C | 93% (inactive) | 49.4% (inactive) | – | -3.29% (inactive) | 50.5% | 47.2% | 5.06% (inactive) | -1% (inactive) |
| Cc1cc(C)nc(NC2=NCC(=O)N2c2ccc(Cl)cc2)n1 | 99% (inactive) | 117% (inactive) | 97.1% (inactive) | 1.69% (inactive) | 95.4% | 97.1% | -7.03% (inactive) | 0.55% (inactive) |
| CN1CCN(CCCN2c3ccccc3Sc3ccc(Cl)cc32)CC1 | 25% | 3.48% (active) | – | -15.4% (inactive) | 58.6% | 43.1% | – | – |
| COC(=O)c1ccc(CSc2nc3ccccc3s2)o1 | 101% (inactive) | 88.7% (inactive) | 85% (inactive) | -19.3% (inactive) | 104% | 85% | -4.93% (inactive) | -3.09% (inactive) |
| C=C1[C@@H](C)C2[C@H](Cc3ccccc3)NC(=O)[C@]23OC(=O)CC[C@H](O)CCC[C@H](C)C/C=C/[C@H]3[C@@H]1O (some centres not stated) | 95% (inactive) | 13.1% (active) | – | -16.3% (inactive) | 48.2% | 31.9% | -0.26% (inactive) | 0.67% (inactive) |
| Cc1cc(NC(=O)Cc2c(F)cccc2Cl)no1 | 102% (inactive) | 95.5% (inactive) | 96% (inactive) | 6.76% (inactive) | 89.2% | 96% | -7.26% (inactive) | 3.64% (inactive) |
| CCOC(=O)N1CCC(NC(=O)c2ccc3c(c2)sc2nc(-c4cccc(OC)c4)cn23)CC1 | 80% (inactive) | 52% (inactive) | – | 8.43% (inactive) | 41.5% | 49.9% | -1.95% (inactive) | -0.98% (inactive) |
| COc1ccc(C(=O)Nc2ccc(Cl)c(Cl)c2)c(OC)n1 | 93% (inactive) | 83.2% (inactive) | – | -7.11% (inactive) | 47.6% | 40.5% | -8.53% (inactive) | -4.36% (inactive) |
